Only some compounds are listed: those with a hit (about 2.2% of all), similar ones and a draw of the others.
NR2E3 ag-1: NR2E3 agonists in two-hybrid cells, primary screen, cell-based, luminescence, CHO-S, Gal4-NCOR/VP16-NR2E3 | Photoreceptor-specific nuclear receptor (Homo sapiens), Q9Y5X4 | luciferase | 360,000 compounds, 0.35% hits | inhibition of corepressor binding, % at 3.98 µM;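 active means inhibition above the mean of all tested compounds plus 3 SD, cut at about 70% in these data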;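 further: 0% = DMSO with NR2E3 transfected cells and 100% = cells lacking NR2E3 construct; higher means lower luciferase signal from less NR2E3 corepressor binding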
Target sequence (Q9Y5X4 whole entry, looked up, the tested form may be a part): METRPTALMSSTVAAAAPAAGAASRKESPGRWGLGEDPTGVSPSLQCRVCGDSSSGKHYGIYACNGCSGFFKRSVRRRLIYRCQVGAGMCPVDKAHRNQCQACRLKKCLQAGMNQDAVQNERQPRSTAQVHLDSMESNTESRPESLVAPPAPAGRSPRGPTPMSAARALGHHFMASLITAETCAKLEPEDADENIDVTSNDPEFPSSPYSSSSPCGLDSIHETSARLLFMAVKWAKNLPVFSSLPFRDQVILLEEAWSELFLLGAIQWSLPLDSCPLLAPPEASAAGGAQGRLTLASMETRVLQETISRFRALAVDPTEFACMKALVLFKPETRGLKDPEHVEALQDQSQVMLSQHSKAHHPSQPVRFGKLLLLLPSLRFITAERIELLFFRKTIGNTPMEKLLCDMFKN
miR122 inh: miR-122 Renilla sensor signal increase in Huh7, primary screen, miR-122 inhibitor project, cell-based, single point, plate reader; Huh7 miR-122 Renilla luciferase sensor, 48 h; neutral wells = 0, positive control = 100; activation (reporter increase), % at 12.5 µM; 340,000 compounds, 0.3% hits; AID 602342, 2012;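 active means mean replicate activation score at least 90 and every replicate individually at or above 90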;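 further: higher luciferase means less miR-122 activity so hits act as miR-122 inhibitors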
697 NFkB inh: inhibitors of PMA/ionomycin-induced NF-kB reporter, 697 cells, primary screen, B-cell NF-kB inhibitor project, cell-based, luminescence, uHTS. 697 B-cell NF-kB luciferase reporter, 16 h. inhibition, % at 4 µM. 330,000 compounds, 0.33% hits. AID 435022, 2010; in the data active means inhibition above about 35%
Jurkat NFkB inh: inhibitors of induced NF-kB luciferase reporter, primary screen, TCR NF-kB activation inhibitor project, cell-based, luminescence, uHTS; Jurkat, PMA/ionomycin-induced NF-kB luciferase reporter; inhibition, % at 4 µM; 330,000 compounds, 0.53% hits; in the data active means inhibition above about 50%
FGF22 binding: binders of human FGF22 protein, primary screen, FGF22 synaptogenesis inhibitor project, biophysical, thermal shift, single point | Fibroblast growth factor 22 (Homo sapiens), Q9HCT0 | recombinant FGF22 thermal shift, SYPRO orange fluorescence; percent of sucrose octasulfate shift, DMSO zero | activity (Tm shift, normalised), % at 9.99 µM | 340,000 compounds, 1.5% hits | AID 651658, 2012;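 active means mean Tm shift, scaled 0 neutral to 100 positive control, at about 1.3% or above, every replicate too, limit read from the data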
Target sequence (Q9HCT0 whole entry, looked up): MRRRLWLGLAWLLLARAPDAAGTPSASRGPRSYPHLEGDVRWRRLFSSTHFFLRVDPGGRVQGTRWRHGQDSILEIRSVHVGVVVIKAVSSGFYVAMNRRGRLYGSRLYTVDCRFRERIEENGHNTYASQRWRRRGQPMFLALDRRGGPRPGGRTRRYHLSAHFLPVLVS
NR2E3 ag-2: inhibitors of NR2E3-RetCOR corepressor binding, primary screen, NR2E3 agonist project, biochemical, TR-FRET, GST-NR2E3, biotin-RetCOR | 1536-well | 320,000 compounds, 0.12% hits | inhibition of corepressor binding, % at 4.78 µM | Photoreceptor-specific nuclear receptor (Homo sapiens), Q9Y5X4;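 active means percent inhibition above the cutoff of mean plus 3 SD of all tested compounds, set per screening campaign, cut at about 20% in these data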;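 further: 0% = DMSO wells and 100% = biotin wells as full block of FRET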
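system = GST-tagged NR2E3 plus biotinylated RetCOR corepressor | input = 1.35 nM GST-NR2E3 | also added = 7 nM biotin-RetCOR | schedule = 5 h incubation at 4 °C | measured by = TR-FRET with europium anti-GST and streptavidin-D2, 340 nm excitation | read-out = percent loss of FRET ratio relative to control wells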
697 NFkB conf: PMA/ionomycin-induced NF-kB reporter inhibitors, 697 retest, confirmation, B-cell NF-kB inhibitor project, cell-based, luminescence, single concentration | 697 B-cell NF-kB luciferase, 16 h | inhibition, % at 4 µM | shares compounds with 697 NFkB inh | AID 449746, 2010 | 2,000 compounds, 35% hits; in the data active means inhibition mostly above about 28%, no sharp cut-off; inactive means mostly below about 22%
An asterisk follows results filed as active; i = inactive; nt = not tested or not shown; [ ] = dose if it differs, or a comment.

SMILES	NR2E3 ag-1	miR122 inh	697 NFkB inh	Jurkat NFkB inh	FGF22 binding	NR2E3 ag-2	697 NFkB conf
C=C(C)COc1ccc(-c2[nH]ncc2-c2ccc(OC)cc2)c(O)c1	-22	nt	-4	10	0	2	nt
CC(C)NC(=O)Nc1ccc2c(c1)C(=O)N([C@H](C)CO)C[C@H](C)[C@@H](CN(C)Cc1ccccc1)OCCCC[C@H](C)O2	nt	0[16.7 µM]	nt	nt	0	nt	nt
O=C(NCC1CC1)[C@H]1[C@H](CO)[C@H]2Cn3c(ccc(-c4cccnc4)c3=O)[C@@H]1N2C(=O)C1CC1	nt	nt	nt	nt	0	nt	nt
O=C(CSc1ncn[nH]1)Nc1ccc(Cl)c(Cl)c1	-52	-8	35*	5	nt	1	17
CC=Cc1ccc2n(c1=O)C[C@@H]1[C@@H](CO)[C@H](C(=O)NC3CCCC3)N(Cc3cccnc3)[C@H]21 (mixture of isomers)	nt	0[16.7 µM]	nt	nt	0	nt	nt
COc1cccc(NC(=O)N[C@@H]2CC[C@H](CC(=O)N3CCOCC3)O[C@@H]2CO)c1	nt	nt	nt	nt	0	nt	nt
COc1ccc2c(C)cc(SCC(=O)NC3CCCC3)nc2c1	7	5	-3	1	0	nt	nt
CCCN(C)C[C@@H]1Oc2ncc(-c3ccc(F)cc3)cc2C(=O)N([C@H](C)CO)C[C@@H]1C	nt	-5[16.7 µM]	nt	nt	0	nt	nt
Cc1ccc(CN2CCNC(=O)C2CC(=O)N(C)CCc2ccccc2)cc1 (centres undefined)	9	7	18	2	0	-3	nt
O=c1[nH]c(NC2CCN(S(=O)(=O)c3ccccc3C(F)(F)F)CC2)nc2c1CCCC2	-37	nt	44*	36	0	nt	26
CC(=O)N(C)C[C@@H]1Oc2cc(-c3ccccc3C)ccc2S(=O)(=O)N([C@@H](C)CO)C[C@@H]1C	nt	3[16.7 µM]	nt	nt	0	nt	nt
COc1ccccc1N(Cc1ccccc1)S(=O)(=O)c1cccc(C(=O)Nc2ccccn2)c1	-19	11	-324	-7	0	-2	-190
O=C(Nc1nc2c(F)cc(F)cc2s1)c1ccccn1	-176	6	i	-32	0	-2	-318
CC(=O)c1ccc(N/N=C(/C(N)=O)C2=NC(C)(C)Cc3ccccc32)cc1	23	-3	-420	-48	nt	-1	-193
C[C@@H]1CN([C@@H](C)CO)C(=O)CCCn2cc(nn2)CO[C@@H]1CN(C)C(=O)Cc1ccccc1	nt	4[16.7 µM]	nt	nt	nt	nt	nt
C[C@H](CO)N1C[C@H](C)[C@@H](CN(C)C(=O)Nc2cccc3ccccc23)Oc2ccc(N(C)C)cc2C1=O	nt	-6[16.7 µM]	nt	nt	-1	nt	nt
c1ccc(-c2ccc(-c3nc(-c4ccncc4)no3)cc2)cc1	-151	-6	-301	-94	nt	-1	-260
c1ccc2sc(Nc3nc4cc5c(cc4s3)OCO5)nc2c1	-146	5	-290	-148	nt	-1	-324
O=C(CCCN1C(=O)/C(=C/c2ccccc2Cl)SC1=S)Nc1ccccn1	30	nt	46*	12	nt	0	68*
C[C@H]1CN([C@@H](C)CO)C(=O)Cc2cc(NS(=O)(=O)c3cccs3)ccc2O[C@H]1CN(C)CC1CC1	nt	-6[16.7 µM]	nt	nt	0	nt	nt
COc1cc(/C=C2\SC(=Nc3ccccc3OC)NC2=O)ccc1O	-7	nt	4	-5	0	3	nt
O=C(/C=C/Sc1ccccc1)c1ccccc1	-59	nt	-295	14	nt	-1	-268
C[C@H](CO)N1C[C@H](C)[C@@H](CN(C)C(=O)Nc2cccc(F)c2)OCc2cnnn2CCCC1=O	nt	-7[16.7 µM]	nt	nt	0	nt	nt
OC[C@@H]1[C@H](c2ccccc2)C2(CN(Cc3nccs3)C2)N1CCC(F)(F)F	nt	nt	nt	nt	0	nt	nt
CC(C)(C)c1ccc(C(=O)NCCOc2ccccc2)cc1	34	7	-325	-112	0	6	-281
SMILES	NR2E3 ag-1	miR122 inh	697 NFkB inh	Jurkat NFkB inh	FGF22 binding	NR2E3 ag-2	697 NFkB conf
Cc1ccc(/C=C2\SC(=S)N(CCCC(=O)NC3CCCC3)C2=O)cc1	22	nt	85*	19	0	1	80*
Cc1ccc(C(=O)CC(=O)c2ccccc2)cc1	-22	nt	-160	-133	0	-2	nt
O=C1NC(c2cc(Cl)cc([N+](=O)[O-])c2O)Nc2ccccc21 (centres undefined)	25	-6	36*	-15	0	2	-2
O=C(C[C@H]1CC[C@@H]2[C@H](COC[C@@H](O)CN2C(=O)Nc2ccc3c(c2)OCO3)O1)N1CCN(c2ccccc2)CC1	nt	1[16.7 µM]	nt	nt	0	nt	nt
CC(=O)c1c(C)[nH]c(C(=O)CSc2nnc(CN3CCCCCC3=O)n2-c2ccccn2)c1C	-16	-2	-18	-1	nt	-3	nt
CS(=O)(=O)c1ccc2nc(NC(=O)CCNC(=O)c3ccccc3Cl)sc2c1	3	-4	-17	-4	0	0	nt
COc1ccc(-c2cc3ccc(F)cc3cn2)cc1	-124	10	-239	13	0	nt	nt
CCC(=O)N[C@@H]1C=C[C@H](CC(=O)NCc2ccccc2OC)O[C@H]1CO	nt	nt	nt	nt	0	nt	nt
COc1ccc(NC(=O)c2nnn(Cc3cccc(F)c3)c2N)c(OC)c1	44	-1	35*	16	0	3	39*
COc1ccc(NS(=O)(=O)c2cc(NC(=O)CC(C)(C)C)ccc2N2CCCC2)cc1	2	51	24	2	0	1	nt
Cn1nccc1C(=O)Nc1sc2c(c1C#N)CCCC2	-50	2	-23	-19	0	1	nt
COc1ccc(C2=Nn3c(nnc3-c3ccccc3F)SC2)cc1OC1CCCC1	-80	-1	i	22	0	nt	i
S=C(Nc1ccc(-c2nc3ccccc3[nH]2)cc1)Nc1cccnc1	-71	-3	-251	-87	1	-1	-281
Cc1c(NC(=O)/C=C/c2cn(-c3ccccc3)nc2-c2ccccc2)c(=O)n(-c2ccccc2)n1C	22	-37	35*	18	nt	6	28*
O=c1[nH]c(/C=C/c2cccc3ccccc23)nc2ccccc12	-65	nt	12	-22	0	2	nt
CC(C)NC(=O)Nc1ccc2c(c1)CC(=O)N([C@@H](C)CO)C[C@H](C)[C@H](CN(C)Cc1ccc(C(=O)Nc3ccccc3N)cc1)O2	nt	nt	nt	nt	0	nt	nt

Screens deposited in PubChem by several laboratories.
